The results in this text go back to ChEMBL document CHEMBL2157972, “Selenophene-containing inhibitors of type IIA bacterial topoisomerases” (J Med Chem, 2011).

Converted amounts (≈) assume the structure as drawn.

In data set [1] the test system is Staphylococcus aureus. In words: Antimicrobial activity against fluoroquinolone sensitive Staphylococcus aureus. Type of data set: functional. Put shortly:
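Standard susceptibility testing. The read-out is the minimum inhibitory concentration, reported in μg/mL.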

For data set [2], the system named is Staphylococcus aureus. In words: Antimicrobial activity against fluoroquinolone resistant Staphylococcus aureus. Type of data set: functional. Put shortly: (§1)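 Read-out is the minimum inhibitory concentration (MIC), reported in μg/mL, from standard antimicrobial susceptibility testing.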
The target in data set [3] is T1, Voltage-gated inwardly rectifying potassium channel KCNH2 (Homo sapiens, UniProt Q12809).
Data set [4] can be described thus: Cytotoxicity against […] CHO cell line after 72 hrs. The settings on record: chinese hamster, CHO cells. Type of data set: cell-based, Cricetulus griseus.
The test system of data set [5] is Staphylococcus aureus. In words: Antibacterial activity against fluoroquinolone resistant Staphylococcus aureus 1-FQR2M BK2384 expressing GyrA Ser84Leu mutant and GrlA Ser80Phe mutant. Type of data set: functional. Summed up: as §1
Data set [6] has as its system Staphylococcus aureus. In words: Antibacterial activity against fluoroquinolone resistant Staphylococcus aureus 4-FQR3M BSA643 expressing GyrA Ser84Leu mutant and GrlA Ser80Tyr and Glu84Gly mutant. Type of data set: functional. Summed up:
as §1

Data set [7] has as its system Staphylococcus aureus. Put plainly: Antibacterial activity against fluoroquinolone resistant Staphylococcus aureus 2-FQR2M NY2746 expressing GyrA Ser84Leu mutant and GrlA Ser80Phe mutant. Type of data set: functional. Summed up: as §1
The target of data set [8] is hERG (KCNH2) (Homo sapiens, UniProt Q12809). In words: Inhibition of human ERG expressed in mammalian cells at 10 uM by patch clamp method. Type of data set: cell-based. Particulars: mammalian cells that express hERG. Background: The patch-clamp technique gives a direct electrical read-out from membranes.
Data set [9] in a line: Inhibition of Staphylococcus aureus topoisomerase 4 by decatenation assay. Summed up:
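Enzyme activity was measured by topoisomerase IV decatenation using S. aureus enzyme. Inhibition is reported as a concentration in μM.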

The target in data set [10] is DNA gyrase (Staphylococcus aureus, UniProt P0A0K8+P20831). Put plainly: Inhibition of Staphylococcus aureus DNA gyrase by supercoiling assay. Type of data set: protein-complex assay.
The test system of data set [11] is Staphylococcus aureus. In words: Antibacterial activity against fluoroquinolone resistant Staphylococcus aureus 5-FQR4M BSA678 expressing GyrA Ser84Leu and Ser85Pro mutant and GrlA Ser80Phe and Glu84Lys mutant. Type of data set: functional. Put shortly:
as §1

The test system of data set [12] is Staphylococcus aureus. Put plainly: Antibacterial activity against fluoroquinolone resistant Staphylococcus aureus 3-FQR3M ATCC 700699 expressing GyrA Ser84Leu mutant and Glu409Lys mutant and GrlA Ser80Phe mutant. Type of data set: functional. Summed up:
as §1

The nature of data set [13]: Cytotoxicity against human HepG2 cell line after 72 hrs. Particulars: HepG2 cells. Type of data set: cell-based.
Data set [14] in a line: Cytotoxicity against human HeLa cell line after 72 hrs. Type of data set: cell-based. The settings on record: HeLa cells.
The subject of data set [15] is Staphylococcus aureus. Put plainly: Antibacterial activity against methicillin-sensitive Staphylococcus aureus ATCC 29213. Type of data set: functional. Put shortly: as §1
Data set [16] relates to Staphylococcus aureus. In words: Antibacterial activity against methicillin-resistant Staphylococcus aureus ATCC 700699. Type of data set: functional. Summed up:
as §1

Data set [17] in a line: Cytotoxicity against human Hep2 cell line after 72 hrs. Type of data set: cell-based. The settings on record: HEp-2 cells. Put shortly:
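Human laryngeal epidermoid carcinoma Hep2 cells were exposed for 72 h.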

The target in data set [18] is T1, Voltage-gated inwardly rectifying potassium channel KCNH2. Put plainly: Inhibition of human ERG expressed in mammalian cells by patch clamp method. Type of data set: cell-based.

The term MIC90 denotes an inhibitory concentration at the 90% level, which refers to growth in some studies and to a panel of isolates in others. Low values mean higher susceptibility, high ones lower susceptibility. In general, IC50 refers to the point on the concentration scale where inhibition reaches its midpoint. The CC50 is the concentration at which the toxic effect on the cells reaches its halfway point. Low values mean harm at low concentration, high ones better tolerance by the cells. By MIC is commonly meant the lowest concentration found to suppress growth. Higher therefore signals a need for much substance. What is called inhibition is the change of the read-out against control, counted positive when it falls.

In the case of `COc1ccc2ncc(F)c([C@@H](O)CC[C@@H]3CCN(CCSc4cccs4)C[C@@H]3C(=O)O)c2c1`, the MIC90 worked out at 1 µg/mL (≈ 1.98 µM) in [1] and 0.5 µg/mL (≈ 0.991 µM) in data set [2]. Moreover, in data set [3], the 50% inhibitory concentration (IC50) came out at 124 µM.
On to `COc1ccc2nccc([C@H](O)CC[C@@H]3CCN(CCSc4ccco4)C[C@@H]3C(=O)O)c2c1` (mixture of isomers), for which the CC50 at 72 h in data set [4], in [13], in data set [14] and in [17] was above 100 µM throughout. Also, the minimum inhibitory concentration (MIC) in data set [5] stood at 8 µg/mL; in data set [6], 16 µg/mL; in data set [7], 8 µg/mL; in [11] it was 32 µg/mL; in data set [12], 4 µg/mL; in data set [15] it was 4 µg/mL. This compound had a minimal inhibitory concentration (MIC) in data set [16] of 4 µg/mL. This compound registered an inhibition at 10 µM in data set [8] of 14%. The IC50 was above 100 µM in data set [9] and 10.2 µM in data set [10].
Consider `COc1ccc2nccc([C@@H](O)CC[C@@H]3CCN(CCSc4ccco4)C[C@@H]3C(=O)O)c2c1` (mixture of isomers), for which the cytotoxic concentration (CC50) at 72 h in data set [4], in [13], in [14] and in data set [17] was above 100 µM each time. The MIC in data set [5] amounted to 4 µg/mL; in [6] it was 4 µg/mL; in [7], 2 µg/mL; in data set [11], 8 µg/mL; in [12] it was 2 µg/mL; in data set [15] it was 2 µg/mL. 2 µg/mL was the least that counted as inhibitory in data set [16] (MIC). For the same compound, 10 µM produced 27% inhibition in data set [8]. The values for the IC50 in data set [9], in data set [18] and in data set [10] were above 100 µM, below 30 µM and 4.7 µM, respectively.
